Measurements taken from ChEMBL document CHEMBL5329164, “Design, synthesis, and evaluation of BTK-targeting PROTACs with optimized bioavailability in vitro and in vivo” (RSC Med Chem, 2023).

How the values were obtained:
[1] = Solubility in DMSO:Cremophor EL:1xPBS mixture at 10 mg/ml; format: physicochemical
[2] = Solubility in DMSO:Cremophor EL:1xPBS mixture at 10 mg/ml incubated for 7 days; format: physicochemical; conditions: 168 h, time 7 day
[3] = target: T1, Protein cereblon/Tyrosine-protein kinase BTK (Homo sapiens) (UniProt Q06187+Q96SW2); assay: PROTAC activity at CRBN/ BTK in human Ramos cells assessed as induction of BTK degradation at 250 nM incubated for 24 hrs by immunoblot analysis relative to control; format: cell-based
T1 sequence (Q06187 2-659 limits assumed): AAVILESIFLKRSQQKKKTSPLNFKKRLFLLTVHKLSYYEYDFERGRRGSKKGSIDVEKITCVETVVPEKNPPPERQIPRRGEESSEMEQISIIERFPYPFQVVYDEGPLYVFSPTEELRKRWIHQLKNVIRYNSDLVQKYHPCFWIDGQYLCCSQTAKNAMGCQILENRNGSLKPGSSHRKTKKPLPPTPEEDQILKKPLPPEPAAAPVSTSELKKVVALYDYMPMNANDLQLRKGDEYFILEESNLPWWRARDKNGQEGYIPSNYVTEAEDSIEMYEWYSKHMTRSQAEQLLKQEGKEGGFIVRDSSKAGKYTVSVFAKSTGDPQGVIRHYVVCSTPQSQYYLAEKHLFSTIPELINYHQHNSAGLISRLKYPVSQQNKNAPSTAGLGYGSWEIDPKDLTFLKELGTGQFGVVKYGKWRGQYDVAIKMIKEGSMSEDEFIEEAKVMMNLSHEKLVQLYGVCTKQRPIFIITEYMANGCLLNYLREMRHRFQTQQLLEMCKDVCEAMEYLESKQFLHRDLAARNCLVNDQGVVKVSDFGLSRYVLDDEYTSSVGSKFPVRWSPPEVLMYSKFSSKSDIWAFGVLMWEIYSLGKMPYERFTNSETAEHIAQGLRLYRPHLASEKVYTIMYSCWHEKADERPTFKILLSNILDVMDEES
T1 sequence (Q96SW2 whole entry partner): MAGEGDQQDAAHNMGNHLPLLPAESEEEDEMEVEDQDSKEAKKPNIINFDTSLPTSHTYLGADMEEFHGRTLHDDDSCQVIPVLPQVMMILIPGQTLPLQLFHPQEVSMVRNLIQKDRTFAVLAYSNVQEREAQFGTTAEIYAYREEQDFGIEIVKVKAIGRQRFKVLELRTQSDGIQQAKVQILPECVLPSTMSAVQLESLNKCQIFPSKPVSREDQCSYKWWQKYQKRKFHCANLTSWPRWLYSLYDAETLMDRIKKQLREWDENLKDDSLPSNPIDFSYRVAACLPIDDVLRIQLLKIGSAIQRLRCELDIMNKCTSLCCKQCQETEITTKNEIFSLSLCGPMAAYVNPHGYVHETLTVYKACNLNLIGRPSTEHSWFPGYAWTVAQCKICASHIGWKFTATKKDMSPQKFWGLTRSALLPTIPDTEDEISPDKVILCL
Summary of the method: (§1)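 Ramos cells in supplemented RPMI 1640 were plated at 3×10^5 cells/well and treated with compound for 24 h. Lysates in SDS sample buffer were heated at 100 °C for 15 min and run on 10% SDS-PAGE, then transferred to PVDF. Membranes were probed overnight at 4 °C for BTK, GSPT1 and β-actin.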

[4] = target: T1, Protein cereblon/Tyrosine-protein kinase BTK (Homo sapiens); assay: PROTAC activity at CRBN/ BTK in human Ramos cells assessed as induction of BTK degradation at 500 nM incubated for 24 hrs by immunoblot analysis relative to control; format: cell-based; summary of the method: as §1
[5] = Stability in rat liver microsomes assessed as half life at 1 uM preincubated for 10 mins followed by reaction initiation measured upto 60 mins in presence of NADPH; format: ADME, Microsome; conditions: time < 70 min
Summary of the method: (§2)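 Compound at 1 μM final was incubated with 0.5 mg/mL mouse, rat, dog, monkey or human liver microsomes in 100 mM PBS, pH 7.4, with 1 mM NADPH at 37 °C after a 10 min preincubation. Reactions were stopped at 0, 5, 15, 30 and 60 min with ice-cold acetonitrile containing tolbutamide. Supernatants were taken for bioanalysis.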

[6] = Stability in human liver microsomes assessed as intrinsic clearance measured per mg protein at 1 uM preincubated for 10 mins followed by reaction initiation measured upto 60 mins in presence of NADPH; format: ADME, Microsome; conditions: time < 70 min, read-out: CLH; summary of the method: as §2
[7] = Tmax in BALB/c mouse at 5 mg/kg, po measured for 24 hrs by LCMS analysis; format: ADME, organism-based; conditions: in vivo
Summary of the method: (§3)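 Male Balb/c mice, 9 per group, dosed intragastrically at 5 mg/kg; the same compounds were also given iv at 2 mg/kg. Blood was drawn into EDTA-K2 tubes at 0.25, 0.5, 1, 2, 4, 6, 8 and 24 h. Plasma proteins were precipitated with acetonitrile containing tolbutamide. Quantification was by LC-MS on a C18 column with a formic acid water/acetonitrile gradient.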

[8] = Apparent permeability across apical to basal side in MDCK-II cells assessed as compound recovery at 10 uM measured for 120 mins by LC-MS/MS analysis; format: ADME, cell-based, Canis lupus familiaris; conditions: dog, read-out: Drug recovery
Summary of the method: (§4)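 MDCK monolayers were grown on Transwell inserts (5 x 10^4 cells/cm²) and used at day 5. Compound at 10 μM in HBSS with 10 mM Hepes, pH 7.40, was dosed apically or basolaterally and incubated at 37±1 °C. Receiver and donor samples were taken at 120 min and quantified by LC-MS/MS against an internal standard. Lucifer yellow passage below 1% confirmed monolayer integrity.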

[9] = Apparent permeability across apical to basal side in MDCK-II cells at 10 uM measured for 120 mins by LC-MS/MS analysis; format: ADME, cell-based, Canis lupus familiaris; conditions: dog
Summary of the method: (§5)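 MDCK monolayers were grown on Transwell inserts (5 x 10^4 cells/cm²) and used at day 5. Compound at 10 μM in HBSS with 10 mM Hepes, pH 7.40, was dosed apically or basolaterally and incubated at 37±1 °C. Lucifer yellow passage below 1% confirmed monolayer integrity.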

[10] = Stability in human liver microsomes assessed as half life at 1 uM preincubated for 10 mins followed by reaction initiation measured upto 60 mins in presence of NADPH; format: ADME, Microsome; conditions: time < 70 min; summary of the method: as §2
[11] = Apparent permeability across basal to apical side in MDCK-II cells at 10 uM measured for 120 mins by LC-MS/MS analysis; format: ADME, cell-based, Canis lupus familiaris; conditions: dog; summary of the method: as §5
[12] = Apparent volume of distribution in BALB/c mouse at 2 mg/kg, iv measured for 24 hrs by LCMS analysis; format: ADME, organism-based; conditions: in vivo, read-out: Vz
Summary of the method: (§6)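 Male Balb/c mice, 9 per group, dosed intravenously at 2 mg/kg. Blood was drawn into EDTA-K2 tubes at 0.083, 0.25, 0.5, 1, 2, 4, 6, 8 and 24 h. Plasma was separated by centrifugation at 2000 g for 10 min and precipitated with acetonitrile containing tolbutamide internal standard. Analysis was by LC-MS on a polar C18 column with a water/acetonitrile 0.1% formic acid gradient.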

[13] = Stability in monkey liver microsomes assessed as half life at 1 uM preincubated for 10 mins followed by reaction initiation measured upto 60 mins in presence of NADPH; format: ADME, Macaca mulatta, Microsome; conditions: rhesus monkey, time < 70 min; summary of the method: as §2
[14] = Stability in dog liver microsomes assessed as intrinsic clearance measured per mg protein at 1 uM preincubated for 10 mins followed by reaction initiation measured upto 60 mins in presence of NADPH; format: ADME, Canis lupus familiaris, Microsome; conditions: time < 70 min, read-out: CLH; summary of the method: as §2
[15] = Apparent permeability across basal to apical side in MDCK-II cells assessed as compound recovery at 10 uM measured for 120 mins by LC-MS/MS analysis; format: ADME, cell-based, Canis lupus familiaris; conditions: dog, read-out: Drug recovery; summary of the method: as §4
[16] = Oral bioavailability in BALB/c mouse at 5 mg/kg measured for 24 hrs by LCMS analysis; format: ADME, organism-based; conditions: in vivo; summary of the method: as §3
[17] = Stability in monkey liver microsomes assessed as intrinsic clearance measured per mg protein at 1 uM preincubated for 10 mins followed by reaction initiation measured upto 60 mins in presence of NADPH; format: ADME, Macaca mulatta, Microsome; conditions: rhesus monkey, time < 70 min, read-out: CLH; summary of the method: as §2
[18] = AUClast in BALB/c mouse at 2 mg/kg, iv measured for 24 hrs by LCMS analysis; format: ADME, organism-based; set-up: time 24 hrs, dose 2 mg/kg, route iv; conditions: in vivo; summary of the method: as §6
[19] = Clearance in BALB/c mouse at 2 mg/kg, iv measured for 24 hrs by LCMS analysis; format: ADME, organism-based; conditions: in vivo; summary of the method: as §6
[20] = Half life in BALB/c mouse at 5 mg/kg, po measured for 24 hrs by LCMS analysis; format: ADME, organism-based; conditions: in vivo; summary of the method: as §3
[21] = Stability in mouse liver microsomes assessed as half life at 1 uM preincubated for 10 mins followed by reaction initiation measured upto 60 mins in presence of NADPH; format: ADME, Microsome; conditions: time < 70 min; summary of the method: as §2
[22] = Stability in dog liver microsomes assessed as half life at 1 uM preincubated for 10 mins followed by reaction initiation measured upto 60 mins in presence of NADPH; format: ADME, Canis lupus familiaris, Microsome; conditions: time < 70 min; summary of the method: as §2
[23] = Stability in mouse liver microsomes assessed as intrinsic clearance measured per mg protein at 1 uM preincubated for 10 mins followed by reaction initiation measured upto 60 mins in presence of NADPH; format: ADME, Microsome; conditions: time < 70 min, read-out: CLH; summary of the method: as §2
[24] = Stability in rat liver microsomes assessed as intrinsic clearance measured per mg protein at 1 uM preincubated for 10 mins followed by reaction initiation measured upto 60 mins in presence of NADPH; format: ADME, Microsome; conditions: time < 70 min, read-out: CLH; summary of the method: as §2
[25] = AUClast in BALB/c mouse at 5 mg/kg, po measured for 24 hrs by LCMS analysis; format: ADME, organism-based; set-up: dose 5 mg/kg, time 24 hrs, route po; conditions: in vivo; summary of the method: as §3
[26] = Half life in BALB/c mouse at 2 mg/kg, iv measured for 24 hrs by LCMS analysis; format: ADME, organism-based; conditions: in vivo; summary of the method: as §6
[27] = Cmax in BALB/c mouse at 5 mg/kg, po measured for 24 hrs by LCMS analysis; format: ADME, organism-based; set-up: dose 5 mg/kg, time 24 hrs, route po; conditions: in vivo; summary of the method: as §3
[28] = target: T1, Protein cereblon/Tyrosine-protein kinase BTK (Homo sapiens); assay: PROTAC activity at CRBN/ BTK in human Ramos cells assessed as induction of BTK degradation at 100 nM incubated for 24 hrs by immunoblot analysis relative to control; format: cell-based; summary of the method: as §1
[29] = target: T1, Protein cereblon/Tyrosine-protein kinase BTK (Homo sapiens); assay: PROTAC activity at CRBN/ BTK in human Ramos cells assessed as induction of BTK degradation at 300 nM incubated for 24 hrs by immunoblot analysis relative to control; format: cell-based; summary of the method: as §1

With `C=CC(=O)N1CCC[C@@H](n2nc(-c3ccc(Oc4ccccc4)cc3)c3c(N)ncnc32)C1` [IBRUTINIB] the solubility [1] was “Soluble” and the solubility [2] was “Insoluble”.
For `Nc1ncnc2c1c(-c1ccc(Oc3ccccc3)cc1)nn2[C@@H]1CCCN(C(=O)c2ccc(-c3ccc(Nc4ccc5c(c4)C(=O)N(C4CCC(=O)NC4=O)C5=O)cc3)cc2)C1` (some centres not stated), the Activity [3] was 38.4% and the Activity [4] was 38.8%.
Molecule `Nc1ncnc2c1c(-c1ccc(Oc3ccccc3)cc1)nn2C1CCN(C(=O)Cc2ccc(Nc3ccc4c(c3)CN(C3CCC(=O)NC3=O)C4=O)cc2)CC1` (configuration not stated) has a half-life at 1 µM [5] of 24.8 min, a microsomal CLint at 1 µM [6] of 147 µL/min/mg and a Tmax [7] of 30 min. The recovery at 2 h, 10 µM [8] was 98.5%, the Papp A→B at 2 h, 10 µM [9] was 0.003 ×10⁻⁶ cm/s and the half-life at 1 µM [10] was 9.46 min. The Papp B→A at 2 h, 10 µM [11] was 0.25 ×10⁻⁶ cm/s, the Vd [12] was 1.74 L/kg and the half-life at 1 µM [13] was 8.91 min. The microsomal CLint at 1 µM [14] was 48.7 µL/min/mg, the recovery at 2 h, 10 µM [15] was 101% and the bioavailability [16] was 0.51%. It also gave a microsomal CLint at 1 µM [17] of 156 µL/min/mg, an AUC(0-t) at 24 h [18] of 8120 ng·h/mL and a clearance [19] of 4.08 mL/min/kg. It also gave a half-life [20] of 87 min, a half-life at 1 µM [21] of 13 min and a half-life at 1 µM [22] of 28.5 min. It also gave a microsomal CLint at 1 µM [23] of 107 µL/min/mg, a microsomal CLint at 1 µM [24] of 55.9 µL/min/mg and an AUC(0-t) at 24 h [25] of 103 ng·h/mL. It also gave a half-life [26] of 296 min and a Cmax [27] of 83.2 ng/mL.
With `Nc1ncnc2c1c(-c1ccc(Oc3ccccc3)cc1)nn2[C@@H]1CCCN(C(=O)N2CC3(C2)CN(c2ccc4c(c2)C(=O)N(C2CCC(=O)NC2=O)C4=O)C3)C1` (some centres not stated) the Activity [28] was 23.1% and the Activity [29] was 24.5%.
Work on `Nc1ncnc2c1c(-c1ccc(Oc3ccccc3)cc1)nn2[C@@H]1CCCN(C(=O)c2ccc(Nc3ccc4c(c3)C(=O)N(C3CCC(=O)NC3=O)C4=O)cc2)C1` (some centres not stated) yielded an Activity [28] of 18.2% and an Activity [29] of 20.1%.
`Nc1ncnc2c1c(-c1ccc(Oc3ccccc3)cc1)nn2[C@@H]1CCCN(C(=O)c2ccc(Nc3ccc4c(c3)CN(C3CCC(=O)NC3=O)C4=O)cc2)C1` (some centres not stated) showed an Activity [28] of 6.9% and an Activity [29] of 12%.
In the case of `COCCc1ccc(OCC(O)CNC(C)C)cc1` (configuration not stated) [METOPROLOL], the recovery at 2 h, 10 µM [8] is reported as 97.1%, the Papp A→B at 2 h, 10 µM [9] is reported as 21.1 ×10⁻⁶ cm/s and the Papp B→A at 2 h, 10 µM [11] is reported as 11.3 ×10⁻⁶ cm/s. The recovery at 2 h, 10 µM [15] was 95.9%.
